This is an account of results in ChEMBL document CHEMBL2176925, “Novel ¹⁸F-labeled benzoxazole derivatives as potential positron emission tomography probes for imaging of cerebral β-amyloid plaques in Alzheimer's disease” (J Med Chem, 2012).

In data set [1] the test system is Brain. Put plainly: Ratio of drug uptake in brain at 2 mins to drug uptake in 20 mins in wild type C57BL6 mouse. The data set is classed as ADME, tissue-based. The note with it: in vivo.
In data set [2] the test system is Cortex. Put plainly: Drug uptake in transgenic C57BL6 mouse cortex expressing APP Swedish mutant at 40.7 MBq, iv at 60 mins by microPET imaging. It counts as ADME, organism-based. The conditions noted are these: in vivo, 1 h.
Data set [3] deals with Spleen. Put plainly: Drug uptake in ddY mouse spleen at 370 kBq/100 ul, iv at 30 mins by gamma-counting analysis. It counts as ADME, organism-based. The conditions noted are these: in vivo, 0.5 h. The method, boiled down:
(§1)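 Normal male ddY mice (5 weeks, 20−22 g, n = 5) received 370 kBq of tracer in 100 μL saline with 5% EtOH via tail vein. Mice were sacrificed at set times after injection, and organs were excised, weighed and γ-counted against diluted injectate aliquots. Values are %ID per gram, except stomach and intestine as %ID per organ, given as mean ± SD of 5 mice.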

Data set [4] relates to Liver. The data set is described as follows: Drug uptake in ddY mouse liver at 370 kBq/100 ul, iv at 60 mins by gamma-counting analysis. It counts as ADME, organism-based. The note with it: in vivo, 1 h. The method, boiled down: as §1
In data set [5] the test system is Spleen. The data set is described as follows: Drug uptake in ddY mouse spleen at 370 kBq/100 ul, iv at 2 mins by gamma-counting analysis. The data set is classed as ADME, organism-based. The note with it: in vivo. In outline:
as §1

Data set [6] relates to Intestine. The data set is described as follows: Drug uptake in ddY mouse intestine at 370 kBq/100 ul, iv at 30 mins by gamma-counting analysis. The conditions noted are these: in vivo, 0.5 h. It counts as ADME, organism-based. The method, boiled down: as §1
Data set [7] relates to Brain. Put plainly: Drug uptake in wild type C57BL6 mouse brain at 40.7 MBq, iv up to 60 mins by microPET imaging. The data set is classed as ADME, organism-based. The note with it: in vivo, 1 h.
In data set [8] the test system is Hippocampus. Put plainly: Drug uptake in transgenic C57BL6 mouse hippocampus expressing APP Swedish mutant at 40.7 MBq, iv at 60 mins by microPET imaging. The data set is classed as ADME, organism-based. The conditions noted are these: in vivo, 1 h.
In data set [9] the test system is Brain. Put plainly: Drug uptake in transgenic C57BL6 mouse brain expressing APP Swedish mutant at 40.7 MBq, iv at 2 mins by microPET imaging. It counts as ADME, organism-based. The conditions noted are these: in vivo.
Data set [10] has as its system Brain. Put plainly: Drug uptake in ddY mouse brain at 370 kBq/100 ul, iv at 2 mins by gamma-counting analysis. It counts as ADME, organism-based. The conditions noted are these: in vivo. The method, boiled down: as §1
In data set [11] the test system is Stomach. Put plainly: Drug uptake in ddY mouse stomach assessed per organ at 370 kBq/100 ul, iv at 2 mins by gamma-counting analysis. It counts as ADME, organism-based. The conditions noted are these: in vivo. The method, boiled down:
as §1

Data set [12] deals with Brain. The data set is described as follows: Drug uptake in ddY mouse brain at 370 kBq/100 ul, iv at 10 mins by gamma-counting analysis. It counts as ADME, organism-based. The note with it: in vivo. The method, boiled down: as §1
For data set [13], the system named is Lung. The data set is described as follows: Drug uptake in ddY mouse lung at 370 kBq/100 ul, iv at 10 mins by gamma-counting analysis. It counts as ADME, organism-based. The conditions noted are these: in vivo. The method, boiled down:
as §1

For data set [14], the system named is Brain. The data set is described as follows: Ratio of drug uptake in brain at 2 mins to drug uptake in 20 mins in transgenic C57BL6 mouse expressing APP Swedish mutant. The data set is classed as ADME, tissue-based. The conditions noted are these: in vivo.
The subject of data set [15] is Brain. The data set is described as follows: Drug uptake in wild type C57BL6 mouse brain at 370 kBq/100 ul after 1 hr by autoradiographic analysis. The conditions noted are these: in vitro. It counts as ADME, tissue-based. The method, boiled down: (§2)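 Paraffin sections of brain were used: C57BL6 mice (wild-type, 12 months), human AD (person) and normal human. Sections were deparaffinized through xylene and graded ethanol, then equilibrated 30 min in PBS (0.2 M, pH 7.4). Incubated 1 h at room temperature with tracer, 370 kBq/100 μL, washed 1 min in 50% ethanol and rinsed with water. Imaging plate exposed overnight. Plaques confirmed by thioflavin-S or anti-Aβ1-42 monoclonal immunostaining.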

In data set [16] the test system is Bone. The data set is described as follows: Drug uptake in ddY mouse bone at 370 kBq/100 ul, iv at 60 mins by gamma-counting analysis. The conditions noted are these: in vivo, 1 h. The data set is classed as ADME, organism-based, Bone element. The method, boiled down: as §1
In data set [17] the test system is Bone. The data set is described as follows: Drug uptake in ddY mouse bone at 370 kBq/100 ul, iv at 10 mins by gamma-counting analysis. It counts as ADME, organism-based, Bone element. The note with it: in vivo. The method, boiled down: as §1
Data set [18] has as its system Brain. Put plainly: Drug uptake in wild type C57BL6 mouse brain at 370 kBq/100 ul after 1 hr by thioflavinS-staining method. The data set is classed as ADME, tissue-based. The method, boiled down:
as §2

Data set [19] concerns Kidney. Put plainly: Drug uptake in ddY mouse kidney at 370 kBq/100 ul, iv at 60 mins by gamma-counting analysis. It counts as ADME, organism-based. The note with it: in vivo, 1 h. In outline:
as §1

For data set [20], the system named is Blood. The data set is described as follows: Drug uptake in ddY mouse blood at 370 kBq/100 ul, iv at 30 mins by gamma-counting analysis. It counts as ADME, organism-based. The conditions noted are these: in vivo, 0.5 h. The method, boiled down:
as §1

The test system of data set [21] is Brain. The data set is described as follows: Drug uptake in wild type C57BL6 mouse brain at 40.7 MBq, iv at 2 mins by microPET imaging. The data set is classed as ADME, organism-based. The conditions noted are these: in vivo.
Data set [22] deals with Heart. The data set is described as follows: Drug uptake in ddY mouse heart at 370 kBq/100 ul, iv at 2 mins by gamma-counting analysis. It counts as ADME, organism-based. The conditions noted are these: in vivo. In outline: as §1
Data set [23] has as its system Brain. The data set is described as follows: Drug uptake in healthy human brain at 370 kBq/100 ul after 1 hr by immunohistochemical staining method. The data set is classed as ADME, tissue-based. The method, boiled down:
as §2

Consider `CNc1ccc(-c2nc3cc(OCCOCCOCC[18F])ccc3o2)cc1`, for which the Ratio in data set [1] worked out at 1.77; in [14], 1.21. In addition, the Drug uptake entry in data set [2] is given as “Active”; in data set [3] it was 3.92 % ID/g; in [4] it was 13.06 % ID/g; in [5], 3.9 % ID/g; in [6] it was 23.92 % ID/g; in data set [7] it was “Not Active”. Also, the Drug uptake entry in data set [8] was “Active”; in [9], “Active”; in [10] it was 8.12 % ID/g; in [11], 1.59 %ID; in data set [12], 4.41 % ID/g; in data set [13], 5.64 % ID/g. The Drug uptake result in [15] was “Not Active”; in data set [16] it was 5.78 % ID/g; in data set [17], 2.32 % ID/g; in data set [18] it was “Not Active”; in [19], 5.4 % ID/g; in [20] it was 4.67 % ID/g. Further, the figures for the Drug uptake entry in data set [21], in [22] and in data set [23] were “Active”, 8.57 % ID/g and “Not Active”, respectively.
On to `CN(C)c1ccc(-c2nc3cc(OCCOCCOCC[18F])ccc3o2)cc1`, for which the Drug uptake in data set [3] is 2.53 % ID/g; in data set [4], 6.92 % ID/g; in [5] it was 3.6 % ID/g; in data set [6], 22.59 % ID/g; in data set [10], 5.29 % ID/g; in data set [11] it was 1.1 %ID. Besides, the Drug uptake is 3.37 % ID/g in data set [12]; 3.64 % ID/g in data set [13]; “Not Active” in [15]; 3.45 % ID/g in data set [16]; 1.07 % ID/g in data set [17]; “Not Active” in data set [18]. The Drug uptake was 3.68 % ID/g in data set [19], 2.84 % ID/g in [20], 5.55 % ID/g in [22] and “Not Active” in [23].
